The RNAGym collection of RNA variant scans (doi:10.1126/science.aae0568)
Fewer inactive variants are shown than the library holds.

B1: tRNA (parent)
chain: GUUCCGUUGGCGUAAUGGUAACGCGUCUCCCUCCUAAGGAGAAGACUGCGGGUUCGAGUCCCGUACGGAACG

Variants of: B1
Assay: yeast fitness relative to wild type (ratio to wild type); higher = fitter; tRNA-Arg(CCU), competitive growth, 37 C, YPD
In short: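 A pool of Saccharomyces cerevisiae strains, each with a tRNA-Arg(CCU) gene variant at the native genomic locus, was competed in YPD at 37°C for 24 hours across six parallel replicates. The variants had been chemically synthesised at a 3% per-site mutation rate over 69 sites, and gene amplicons before and after competition were read by 100-nucleotide paired-end sequencing. Darwinian fitness relative to wild type rested on changes in genotype frequencies. Genotypes required ≥ 100 starting reads, and estimates < 0.5 were set to 0.5.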

Point of comparison: C22U C33G C55G, yeast fitness 0.537. Against it:
- C22U C31G C33A G38A U47A — lower, ≤ 0.5
- C22U C33G G41C — lower, ≤ 0.5
- C22U U32C C55A — lower, ≤ 0.5
- C22U C30U A42G C61A — higher, 0.584
- C22U G51C G67A — higher, 0.604
- C22U A36C C55U U59A — lower, ≤ 0.5
- C22U G58C C61A — lower, ≤ 0.5
- C22U C24U U28C C29G C33A G68C — higher, 0.569
- C22U U35C C49U U53A — lower, ≤ 0.5
- C22U C46G — higher, 0.835
- C22U C46A — higher, 0.975
- C22U C46U — higher, 0.995
- C22U G52A C55A C66U — lower, 0.526
- C22U A45C G50A — higher, 0.698
- C22U C27U G51A A57U C61G — lower, ≤ 0.5
- C22U C46G C49G A57G — lower, ≤ 0.5
- C22U A40U A57U A69U — lower, ≤ 0.5
- C22U U26A C29U A43C G52C U53A — lower, ≤ 0.5
- C22U C55G C62A — lower, ≤ 0.5
- C22G U64A — higher, 0.696
- C22U C30U C55G — lower, ≤ 0.5
- C22U C31G A43U C49U C60A A70G — lower, ≤ 0.5
- C22U C31G G51C C62A — lower, ≤ 0.5
- C22U G38A G67C — lower, ≤ 0.5
- C22U G48A C55A G58C — lower, ≤ 0.5
- C22U C24U C33G C55G — lower, ≤ 0.5
- C22U C33U G52A C66U — lower, ≤ 0.5
- C22U U35C A69C — higher, 0.565
- C22U A40G G63C G67C A69U — lower, ≤ 0.5
- C22U C24A C27U A43C — lower, ≤ 0.5
- C22U C24G C34U A37G G44A — lower, ≤ 0.5
- C22U U32C C33G C55G — lower, ≤ 0.5
- C22U G52A C60G — lower, 0.503
- C22U A37U G52C C61G C66A — lower, ≤ 0.5
- C22U C33G C60U C62G — higher, 0.594
- C22U C33G G58A C66U — higher, 0.595
- C22U A42G A45C C55G — lower, ≤ 0.5
- C22U C30U U47A C62U — lower, ≤ 0.5
- C22U U26A C49U A65U — lower, ≤ 0.5
- C22U U32C C46U U54G A70U — higher, 0.655
- C22U C49U U64A A70U — lower, ≤ 0.5
- C22U G25A C33U A42C — lower, ≤ 0.5
- C22U U35A C66U — lower, ≤ 0.5
- C22U C27U G56A — lower, 0.51
- C22U G48C G67C — lower, ≤ 0.5
- C22U G44C A70U — higher, 0.711
- C22U U32A C34U C66U — lower, ≤ 0.5
- C22G U26G C66U — lower, ≤ 0.5
- C22G U59C — higher, 0.864
- C22G U47C G50A — lower, ≤ 0.5
- C22U C33U A42U G52C A57C A65C — lower, ≤ 0.5
- C22U C24U U47C — higher, 0.705
- C22U C33U A69C — lower, 0.522
- C22U A43U C49U C55G C61U — lower, 0.534
- C22U G48A U54C — higher, 0.601
- C22G U26C — higher, 0.971
- C22U A40U A43G A65U — lower, 0.536
- C22U C60G A70G — lower, ≤ 0.5
- C22G U32C A42C G48C C55G — lower, ≤ 0.5
- C22U U35C A37U G50C C66U — higher, 0.569
- C22G U47C A65U — higher, 0.64
- C22G U35A U47C C55U — lower, ≤ 0.5
- C22U G25A A43G U54A C62U — lower, ≤ 0.5
- C22U A36C A65U G67C — lower, ≤ 0.5
- C22U G39C C62U — lower, 0.51
- C22U C62U — higher, 0.867
- C22U C62A — higher, 0.856
- C22U C62G — higher, 0.778
- C22G U35C G50C — lower, ≤ 0.5
- C22U C29U C33U A37C A43U C55A — lower, ≤ 0.5
- C22U G51C C61G — higher, 0.556
- C22U G23C C55U C60G A70C — lower, ≤ 0.5
- C22U C49U G58A — higher, 0.621
- C22U C27U C33A — lower, ≤ 0.5
- C22U G58C C62G G63C — lower, ≤ 0.5
- C22U G41A G50A C55G — lower, ≤ 0.5
- C22U C27G C66U A69U — lower, ≤ 0.5
- C22U C27U A42U A43U U47C — lower, ≤ 0.5
- C22U C24U C46U — higher, 0.654
- C22G U32C G38C C60U — lower, ≤ 0.5
- C22U C27U C33A C60U C62G — higher, 0.558
- C22U C33U C34A G38C — lower, ≤ 0.5
- C22U G38A C55U G68C — lower, ≤ 0.5
- C22G U35A A57G C62A — higher, 0.567
- C22U A40C G58C A69U — lower, ≤ 0.5
- C22G U35A U47C C55U A69C — higher, 0.542
- C22U G38A A40C — higher, 0.541
- C22U C49A — higher, 0.682
- C22U A36U C49U G58C — higher, 0.575
- C22U C55G A70C — higher, 0.558
- C22G U32C U54A G68A — lower, ≤ 0.5
- C22U G63C — higher, 0.67
- C22U C24A G25U A42G — lower, ≤ 0.5
- C22U C34G G48C — lower, ≤ 0.5
- C22U C27G U28G U32G — lower, ≤ 0.5
- C22U C31G G38A U47A C62U — lower, ≤ 0.5
- C22U C24A A43U A57G — lower, ≤ 0.5
- C22U A42G C55G — higher, 0.567
- C22U C24A C29A A36C — lower, ≤ 0.5
- C22U G23C C24A C49U C62U A69C — higher, 0.683
- C22U G56A — higher, 0.734
- C22U A45U C49A — lower, ≤ 0.5
- C22U U47C — higher, 0.857
- C22U U47A — higher, 0.77
- C22U U26G U35A A45G G50A — higher, 0.648
- C22U G23A C61A — higher, 0.58
- C22U G39C — higher, 0.731
- C22U G39A — higher, 0.693
- C22U U32G C34U A40G C66U — higher, 0.647
- C22U C30U C33U A45C G56C G68C — lower, ≤ 0.5
- C22U C33G G41C G56C G58A G63C A65U — lower, ≤ 0.5
- C22U G23A C46U — lower, ≤ 0.5
- C22U C24U U35A A42C A57C — higher, 0.638
- C22U C60U G67A — higher, 0.643
- C22U C34G G39A — lower, ≤ 0.5
- C22U G38C — higher, 0.747
- C22G U35A G58A G67U — lower, ≤ 0.5
- C22G U54C — higher, 0.775
- C22G U54A — higher, 0.591
- C22U C27U A37G — higher, 0.643
- C22U U28A A37U C61U — higher, 0.552
- C22U A37C G44A G63C — lower, ≤ 0.5
- C22U G41A — higher, 0.706
- C22U U26A C29U G52C — higher, 0.624
- C22U C24U C60G — lower, ≤ 0.5
- C22G U32G G48A G52A — lower, ≤ 0.5
- C22G U47G A65C — lower, ≤ 0.5
- C22U A43G A45C C46G G63A — higher, 0.635
- C22U C66U — higher, 0.762
- C22U C66A — higher, 0.716
- C22U C27G A57C — lower, ≤ 0.5
- C22U C31G C60G — lower, ≤ 0.5
- C22U C31G G56U — lower, 0.528
- C22U C31U C60G A70G — lower, ≤ 0.5
- C22U C27U G44C — higher, 0.659
- C22U G52A C55A — higher, 0.579
- C22G U28C C31G — higher, 0.6
- C22U A70U — higher, 0.842
- C22U G23A — higher, 0.591
- C22U G23C — higher, 0.722
- C22U C61A C62U — higher, 0.586
- C22G U53G — lower, 0.503
- C22G U53A — higher, 0.673
- C22U C46G C55A — lower, ≤ 0.5
- C22U C30U C49G — higher, 0.556
- C22U G67A — higher, 0.78
- C22U G67U — higher, 0.808
- C22U C33U A43U G52A — lower, ≤ 0.5
- C22U C24A A42U C61U — higher, 0.562
- C22U A40U — higher, 0.642
- C22U A40C — higher, 0.7
- C22G U47G — higher, 0.597
- C22G U47A — higher, 0.754
- C22G U47C — higher, 0.89
- C22U U47A C60U G67C A69U — lower, ≤ 0.5
- C22U C30A C55G — lower, ≤ 0.5
- C22U C24G C30G G41C — lower, ≤ 0.5
- C22U G23C U26C C30A — lower, 0.507
- C22U G25A A36G G51A C66U — lower, ≤ 0.5
- C22U C46A C66U — lower, ≤ 0.5
- C22U U28C — higher, 0.736
- C22U C29A A65U — lower, ≤ 0.5
- C22U G41A A65C — lower, ≤ 0.5
- C22U G63A A70C — lower, 0.508
- C22G U54A C55U — lower, ≤ 0.5
- C22G U28A G44A — lower, ≤ 0.5
